These results are taken from ChEMBL document CHEMBL3045555, “Structure elucidation and antifungal activity of an anthracycline antibiotic, daunomycin, isolated from Actinomadura roseola” (J Agric Food Chem, 2000).

Molecules are shown by their SMILES. Calls of active or inactive are those of the source. No cut-off for these calls is given here.

For experiment [1], the system named is Phytophthora capsici. Put plainly: Antifungal activity against Phytophthora capsici in pepper plants assessed as decrease in Phytophthora blight disease at 50 ug/ml. The class given is functional, organism-based. In a few lines: (§1)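 Pepper plants raised at 28 °C with 16 h light per day. Antibiotic in methanol, diluted, was sprayed onto plants at first-branch stage 1 day before inoculation. Stems were slit 1 cm above soil and covered with cotton soaked in 1 × 105 zoospores mL-1 P. capsici, then taped. Disease was rated daily on a 0–5 severity scale; values are means of 10 plants per treatment.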

In experiment [2] the test system is Phytophthora capsici. Put plainly: Antifungal activity against Phytophthora capsici in pepper plants assessed as decrease in Phytophthora blight disease at 100 ug/ml. Type of experiment: functional, organism-based. Put shortly: as §1

Take `COCC(=O)N(c1c(C)cccc1C)C(C)C(=O)OC` (configuration not stated): the outcome in the experiment with Phytophthora capsici [1] and with Phytophthora capsici [2] was Active.
